Source: PubChem BioAssay (The Scripps Research Institute Molecular Screening Center)
TDP2 inh = human TDP2 enzyme inhibitors, primary screen, biochemical, epi absorbance, recombinant enzyme; Tyrosyl-DNA phosphodiesterase 2 (Homo sapiens), O95551; T5PNP hydrolysis, p-nitrophenol absorbance 415 nm; inhibition, % at 12.8 µM; actives 0.34% (n = 370,000); AID 720702, 2013;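 active = inhibition above the mean of all tested compounds plus 3 SD, set per campaign, cut at about 25% in these data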;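 note: 0% = DMSO with enzyme and 100% = buffer with substrate but no TDP2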
Target sequence (O95551 whole entry, looked up): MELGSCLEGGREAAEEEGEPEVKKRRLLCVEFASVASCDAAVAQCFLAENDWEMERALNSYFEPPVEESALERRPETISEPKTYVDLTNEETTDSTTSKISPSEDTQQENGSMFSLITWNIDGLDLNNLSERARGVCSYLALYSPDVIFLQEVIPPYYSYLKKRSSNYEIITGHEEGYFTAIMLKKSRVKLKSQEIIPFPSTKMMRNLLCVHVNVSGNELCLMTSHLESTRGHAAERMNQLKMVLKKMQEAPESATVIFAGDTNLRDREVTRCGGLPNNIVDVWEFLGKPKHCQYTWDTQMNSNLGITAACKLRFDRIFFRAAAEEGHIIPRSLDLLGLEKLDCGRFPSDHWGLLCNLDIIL
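System – recombinant human TDP2 · Quantity – TDP2 enzyme at 120 nM final · Doses – single concentration, 12.8 µM nominal, with 1% DMSO · Incubation – 2 h at 37 °C · Measured by – epi absorbance of p-nitrophenol freed from T5PNP by hydrolysis · Read-out – % inhibition relative to enzyme-containing and enzyme-free wells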
UHRF1 binding = UHRF1 methylated DNA binding inhibitors, primary screen, counter-screen for MBD2 inhibitor project, biochemical, TR-FRET, human UHRF1, single concentration. UHRF1 binding to methylated oligo. inhibition, % at 4.4 µM. actives 0.75% (n = 370,000). AID 687016, 2013;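 note: UHRF1 SRA domain binding a hemimethylated CpG hairpin DNA probe; 0% = median of test compound wells and 100% = reference inhibitor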
MBD2 inh = inhibitors of MBD2 binding to methylated DNA, primary screen, biochemical, TR-FRET, DNA-binding domain, human; MBD2 binding to methylated oligonucleotide; actives 0.31% (n = 370,000); AID 686964, 2013; inhibition, % at 4.4 µM; in the data active = inhibition above about 13%
PRMT1 FP inh = PRMT1 methyltransferase inhibitors, primary screen, biochemical, fluorescence polarization | Protein arginine N-methyltransferase 1 (Homo sapiens), Q99873 | recombinant PRMT1, activity-based probe fluorescence polarization | inhibition, % at 2.79 µM | actives 1.3% (n = 370,000) | AID 652257, 2013;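 active = inhibition above about 21% made by adding two undisclosed values, limit read from the data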
Target sequence (Q99873 whole entry, looked up): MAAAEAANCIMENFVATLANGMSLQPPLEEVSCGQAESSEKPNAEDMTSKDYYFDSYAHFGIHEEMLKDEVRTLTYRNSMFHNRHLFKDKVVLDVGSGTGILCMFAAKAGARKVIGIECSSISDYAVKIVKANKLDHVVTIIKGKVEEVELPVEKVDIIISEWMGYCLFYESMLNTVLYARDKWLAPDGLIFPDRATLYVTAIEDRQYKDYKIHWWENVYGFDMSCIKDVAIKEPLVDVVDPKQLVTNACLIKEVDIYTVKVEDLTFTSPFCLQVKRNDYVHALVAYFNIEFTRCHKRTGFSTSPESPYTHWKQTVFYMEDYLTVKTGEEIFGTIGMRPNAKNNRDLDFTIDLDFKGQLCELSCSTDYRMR
LEDGF integ inh = blockers of LEDGF/p75-dependent integrase strand transfer – biochemical, TR-FRET, high throughput, primary screen. HIV-1 integrase (with human LEDGF/p75). TR-FRET IN-LEDGF/p75 DNA integration, Eu/Cy5. inhibition, % at 3.7 µM. actives 0.64% (n = 370,000);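 active = inhibition above the screen-wide mean plus 3 SD, cut at about 13% in these data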;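 note: signal is the Cy5 over europium emission ratio at 671 and 618 nm; 0% = plate median of compound wells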
SIAE inh = human SIAE inhibitors, primary screen, biochemical, fluorescence polarization, FP-Rh probe, 1536-well HTS; SIAE FP-Rh probe binding; actives 0.69% (n = 370,000); inhibition, % at 9.66 µM; AID 1053197, 2014;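 active = inhibition above a cutoff: mean of compounds within the control limits plus 3 SD of those, cut at about 17% in these data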;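 note: 0% = plate median of compound wells and 100% = probe without SIAE protein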
PRMT1 confirm = PRMT1 methyltransferase inhibitors, confirmation, biochemical, fluorescence polarization, triplicate; shares compounds with PRMT1 FP inh; recombinant His-PRMT1, activity-based probe fluorescence polarization; inhibition, % at 2.79 µM; actives 42% (n = 3,300); AID 687036, 2013;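 active = mean inhibition across replicates above the hit cutoff derived for the earlier primary screen, cut at about 22% in these data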
UHRF1 ctr MBD2 = UHRF1 methylated DNA binding inhibitors, counter-screen for MBD2 inhibitor project, biochemical, TR-FRET, human UHRF1. actives 25% (n = 1,000). inhibition, % at 4.4 µM. UHRF1 binding to methylated oligonucleotide. shares compounds with MBD2 inh;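 note: UHRF1 SRA domain binding a labeled hemimethylated CpG hairpin DNA; 0% = vehicle only and 100% = reference inhibitor with vehicle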
MBD2 confirm = inhibitors of MBD2 binding to methylated DNA, confirmation, biochemical, TR-FRET, DNA-binding domain, human | shares compounds with MBD2 inh | inhibition, % at 4.4 µM | actives 26% (n = 1,000) | TR-FRET MBD2-DBD binding to methylated oligonucleotide; in the data active = inhibition above about 14%
TDP2 confirm = human TDP2 enzyme inhibitors, retest, confirmation, biochemical, epi absorbance, recombinant enzyme | inhibition, % at 12.8 µM | actives 22% (n = 1,100) | AID 743263, 2014 | absorbance read-out | shares compounds with TDP2 inh; in the data active = inhibition above about 25%;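 note: 0% = vehicle with enzyme and 100% = no enzyme buffer only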
IN multimer act = HIV-1 IN multimer formation enhancers, counter-screen for LEDGF/p75 integration inhibitor project, biochemical, TR-FRET; shares compounds with LEDGF integ inh; TR-FRET HIV-1 integrase multimerization; activation, % at 7.7 µM; actives 17% (n = 2,000); in the data active = activation above about 8.9%
TRFRET interf = TR-FRET optical interference artefacts, confirmation, artefact control for LEDGF/p75-dependent integration inhibitor project, biochemical, HIV-1 IN multimerization. shares compounds with LEDGF integ inh. 2,000 tested, under 10 active. TR-FRET optical interference counterscreen. inhibition, % at 7.7 µM;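 active = inhibition above the mean over all tested compounds plus 3 SD, which no compound reached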;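 note: 0% = integrase with antibodies and DMSO and 100% = antibodies without integrase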
IN-LEDGF confirm = inhibitors of HIV-1 IN-LEDGF/p75 DNA integration, confirmation, biochemical, TR-FRET | inhibition, % at 3.7 µM | TR-FRET LEDGF/p75-dependent HIV-1 integration | actives 36% (n = 2,000) | AID 1053136, 2014 | shares compounds with LEDGF integ inh; in the data active = inhibition above about 14%
* = called active by the depositor; / = no result shown. Compounds with a hit are over-represented: about 3.3% of the library has one in this group of screens. Cut-off read from the data, not from the text of the source, unless noted: active = inhibition above about 21%; inactive = the rest.

SMILES	TDP2 inh	UHRF1 binding	MBD2 inh	PRMT1 FP inh	LEDGF integ inh	SIAE inh	PRMT1 confirm	IN multimer act	TRFRET interf	IN-LEDGF confirm	others
CC1=C(C(=O)Nc2ccccc2)C(c2ccc(C)o2)n2c(s/c(=C\c3ccco3)c2=O)=N1 (stereo not drawn)	-1.2	15.8	11.0	53.1*	28.5*	-4.3	-2.9	2.8	-13.8	6.1
CCOC(=O)c1ccc(CC(=O)c2ccc(O)c(O)c2O)o1	-6.3	23.7*	3.6	43.3*	73.9*	2.9	6.8	5.0	-25.3	58.3*
CC(C)N1C(=O)S/C(=C\c2ccc(-c3ccc(Cl)c(C(=O)O)c3)o2)C1=O	-14.4	37.2*	-0.4	52.0*	37.0*	-4.1	8.4	1.1	-4.3	4.9
COc1cccc(/C=N/Nc2cc(Cl)nc(C)n2)c1O	9.6	-1.1	-6.1	-0.1	1.6	9.5	/	/	/	/
COc1cc(C)c2c(c1C=O)Oc1c(c(C)c(O)c3c1C(O)OC3=O)OC2=O (stereo not drawn)	-4.4	65.2*	30.6*	37.8*	90.2*	-2.3	-4.8	0.6	-3.1	91.5*	UHRF1 ctr MBD2=23.8*;MBD2 confirm=8.6
Cc1ccc(/C=C/C(=O)Nc2cccc3cccnc23)o1	-0.1	-0.8	-7.4	59.0*	14.4*	-4.1	22.7*	2.3	-8.4	1.4
Cc1ccc(Nc2ccc(N)cc2S(=O)(=O)O)cc1	0.7	3.4	-0.8	33.4*	19.3*	14.2	8.9	10.1*	-36.0	2.2
O=C(CCCN1C(=O)/C(=C/c2ccco2)SC1=S)Nc1cccc(C(=O)O)c1	20.2	76.0*	29.7*	32.7*	46.1*	-3.6	13.7	3.4	-17.1	25.7*	UHRF1 ctr MBD2=21.0*;MBD2 confirm=2.8
COC(=O)[C@H](CC(C)C)N(CCCc1cn(Cc2ccc(C)cc2)nn1)S(=O)(=O)c1ccccc1Br	-5.1	-2.8	-1.6	-1.0	1.3	8.5	/	/	/	/
O=C(Nc1ccc(F)cc1)NC1CCN(Cc2nnnn2Cc2ccco2)CC1	-8.3	18.7	8.6	28.7*	13.9*	-0.6	10.7	-1.1	4.1	-0.7
N#CC1=C(N)C(C#N)(C#N)[C@H](c2ccoc2)[C@H]2CN(Cc3ccccc3)CC=C12	40.2*	-0.5	-7.9	33.2*	19.2*	8.4	4.9	1.8	-6.6	2.6	TDP2 confirm=-2.0
O=C1/C(=C/c2ccco2)SC(=S)N1c1cccnc1	3.7	98.3*	104.6*	46.1*	92.7*	-1.7	19.9	15.8*	-79.6	65.6*	UHRF1 ctr MBD2=69.5*;MBD2 confirm=31.9*
CC(=O)N(C)C1=C(O)c2ccccc2C(=O)C1=O	5.4	-10.2	-6.4	-4.3	1.2	12.2	/	/	/	/
CCOc1ccc(Br)cc1S(=O)(=O)Nc1ccc(C(=O)OCC(=O)N(C)c2ccccc2)cc1	6.4	4.0	1.4	1.6	-0.8	-0.4	/	/	/	/
COc1ccc2nc(N3CCCCC3)c(/C=C3\SC(=S)NC3=O)cc2c1	18.6	-2.2	-1.3	2.9	-0.6	1.6	/	/	/	/
CC(C)N1CCCCC(NC(=O)c2cccc(C(F)(F)F)c2)C1=O (stereo not drawn)	-4.3	0.4	-1.9	-0.5	5.5	1.0	/	/	/	/
COCc1cc(N2CCN(C(=O)OC(C)(C)C)C[C@@H]2C)ccc1N1CC[C@H](O)C1	2.3	-5.0	-6.8	58.4*	16.9*	8.8	7.0	3.5	-17.8	1.9
CC(C)C[C@@H](CO)N1Cc2nnn(Cc3ccccc3)c2-c2ccccc2S1(=O)=O	0.4	0.2	-3.5	-0.3	-1.5	-4.0	/	/	/	/
C=CCn1c(Cc2cccs2)nnc1SCC(=O)Nc1ccc(OCc2ccccc2)cc1	0.9	-1.6	0.9	0.3	1.6	-8.1	/	/	/	/
O=c1cc(CSc2nnc(Nc3ccccc3F)s2)nc2sccn12	5.7	-4.6	-1.8	-3.7	0.8	3.0	/	/	/	/
Cc1cccc(NC(=O)CN2C(=O)N/C(=C/c3ccc(C)s3)C2=O)c1	-2.5	2.7	-0.3	-0.2	0.7	-6.9	/	/	/	/
COc1ccccc1Nc1nnc(C)c(=O)[nH]1	-5.3	4.2	2.7	3.5	0.9	-8.0	/	/	/	/
CC(C)(C)N(Cc1cn(Cc2ccccc2)nn1)S(=O)(=O)c1ccccc1Br	-16.9	5.3	-6.1	0.4	5.5	-5.0	/	/	/	/
CC(=O)NS(=O)(=O)c1ccc(NC(=O)/C=C/c2ccco2)cc1	3.2	28.5*	2.9	37.2*	29.6*	-2.1	24.1*	2.7	-13.5	25.9*
O=C(NCCc1c[nH]c2ccccc12)OCc1cn(Cc2cc(F)cc(F)c2)nn1	-7.7	0.4	-3.5	1.3	1.1	6.2	/	/	/	/
